According to ChEMBL document CHEMBL3994592, “Antimicrobial Oligophenalenone Dimers from the Soil Fungus Talaromyces stipitatus” (J Nat Prod, 2016):
Converted amounts (≈) assume the structure as drawn.

How the values were obtained:
Escherichia coli = assay: Antibacterial activity against Escherichia coli ATCC 8739 after 24 hrs; format: functional; settings: ATCC 8739, ATCC 8739, 24 h
Procedure, shortened: (§1)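 Broth microdilution in LB. Precultures were grown 24 h at 37 °C in 10 mL LB and diluted 1/1000 (OD600 0.01) into 96-well plates. Two-fold serial dilutions were made from 10 mg/mL stocks, 2 µL per 200 µL medium. Plates were incubated 24 h at 37 °C and OD read at 595 nm. MIC is the concentration giving a 90% decrease versus DMSO-only control, obtained by curve fitting.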

Enterococcus faecalis = assay: Antibacterial activity against Enterococcus faecalis CIP 103014 after 24 hrs; format: functional; settings: CIP 103014, 24 h; procedure, shortened: as §1
[1] = system: Staphylococcus haemolyticus; assay: Antibacterial activity against Staphylococcus haemolyticus MNHN26 after 24 hrs; format: functional; settings: MNHN26, 24 h; procedure, shortened: as §1
HeLa = assay: Cytotoxicity against human HeLa cells assessed as reduction in cell viability by MTT assay; format: functional, cell-based
Procedure, shortened: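 HeLa cells were seeded at 2500 cells/well, incubated overnight, then exposed in exponential growth to a range of concentrations for four doubling times. Viability was measured by MTT, 4 h at 37 °C, with formazan read at 560 nm. Concentration inhibiting growth by 50% versus untreated controls was taken from dose-survival curves. At least three independent experiments, each in duplicate; cisplatin served as control.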

Staphylococcus aureus = assay: Antibacterial activity against Staphylococcus aureus ATCC 6538 after 24 hrs; format: functional; settings: ATCC 6538, 24 h; procedure, shortened: as §1

Structure (SMILES)	MIC (Escherichia coli) [µg/mL]	MIC90 (Enterococcus faecalis) [µg/mL]	MIC90 (Staphylococcus aureus) [µg/mL]	MIC90 [1] [µg/mL]	IC50 (HeLa) [µM]
CO[C@H]1OC(=O)c2c(O)cc(C)c3c4c(c(O)c1c23)[C@]12COC(=O)c3c(O)cc(C)c(c31)C(=O)[C@H]4[C@@H]2OC(C)=O	> 100	> 30	15.6 (≈ 28.5 µM)	> 30	> 50
CC(=O)O[C@H]1[C@@H]2C(=O)c3c(C)cc(O)c4c3[C@@]1(COC4=O)C1=C2c2c(C)cc(O)c3c2[C@@](O)(COC3=O)C1=O	> 100	> 30	29.3 (≈ 55 µM)	> 30	> 100
CC(=O)O[C@H]1[C@@H]2C(=O)c3c(C)cc(O)c4c3[C@@]1(COC4=O)c1c(O)c(C=O)c3cc(O)cc(C)c3c12	> 100	> 50	> 50	> 50	> 50
CC(=O)O[C@H]1[C@@H]2C(=O)c3c(C)cc(O)c4c3[C@@]1(COC4=O)c1c(O)c3c4c(c(O)cc(C)c4c12)C(=O)OC3	> 100	2.4 (≈ 4.65 µM)	5.2 (≈ 10.1 µM)	9.5 (≈ 18.4 µM)	

Further lines, with some results ahead:

MIC (Escherichia coli) [µg/mL]	MIC90 (Enterococcus faecalis) [µg/mL]	MIC90 (Staphylococcus aureus) [µg/mL]	Structure (SMILES)	MIC90 [1] [µg/mL]	IC50 (HeLa) [µM]
	0.4 (≈ 0.9 µM)	0.05 (≈ 0.113 µM)	CN(C)[C@@H]1C(O)=C(C(N)=O)C(=O)[C@@]2(O)C(O)=C3C(=O)c4c(O)cccc4[C@@](C)(O)[C@H]3C[C@@H]12 [TETRACYCLINE]	29.5 (≈ 66.4 µM)	
> 100	> 30	5 (≈ 9.17 µM)	CO[C@@]12c3c(C)cc(O)c4c3C(=C(O)[C@@H]1[C@]13COC(=O)c5c(O)cc(C)c(c51)C(=O)[C@H]2[C@@H]3OC(C)=O)C=NC4=O	20.4 (≈ 37.4 µM)	49.5
